A short description of assay [1]: Cytotoxicity against mouse BA/F3 cells expressing BCR-ABL L248V mutant assessed as growth inhibition after 72 hrs by CCK-8 assay. To be noted: BaF3, 72 h. Background: Tetrazolium dyes change colour on reduction, which living cells bring about.
Assay [2] is described as follows: cells. To be noted: Mus musculus, BaF3, 72 h.
Assay [3] is described as follows: Cytotoxicity against mouse BA/F3 cells expressing BCR-ABL E255V mutant assessed as growth inhibition after 72 hrs by CCK-8 assay. The note with it: BaF3, 72 h.
The nature of assay [4]: Cytotoxicity against mouse BA/F3 cells expressing wild type BCR-ABL assessed as growth inhibition after 72 hrs by CCK-8 assay. The note with it: BaF3, 72 h.
Assay [5] can be described thus: Cytotoxicity against mouse BA/F3 cells expressing BCR-ABL Y253F mutant assessed as growth inhibition after 72 hrs by CCK-8 assay. To be noted: BaF3, 72 h.
Assay [6] in a line: Cytotoxicity against mouse BA/F3 cells expressing BCR-ABL F317L mutant assessed as growth inhibition after 72 hrs by CCK-8 assay. The note with it: BaF3, 72 h.
A short description of assay [7]: Cytotoxicity against mouse BA/F3 cells expressing BCR-ABL M351T mutant assessed as growth inhibition after 72 hrs by CCK-8 assay. The note with it: BaF3, 72 h.
Assay [8] is described as follows: Cytotoxicity against mouse BA/F3 cells expressing BCR-ABL F486S mutant assessed as growth inhibition after 72 hrs by CCK-8 assay. To be noted: BaF3, 72 h.
The nature of assay [9]: Cytotoxicity against mouse BA/F3 cells assessed as growth inhibition after 72 hrs by CCK-8 assay. To be noted: BaF3, 72 h.
A short description of assay [10]: Cytotoxicity against mouse BA/F3 cells expressing BCR-ABL E355G mutant assessed as growth inhibition after 72 hrs by CCK-8 assay. To be noted: BaF3, 72 h.
Assay [11] is described as follows: Cytotoxicity against mouse BA/F3 cells expressing BCR-ABL E359V mutant assessed as growth inhibition after 72 hrs by CCK-8 assay. The note with it: BaF3, 72 h.
The nature of assay [12]: cells. The note with it: Mus musculus, BaF3, 72 h. This is another data set of the same source.
A short description of assay [13]: Cytotoxicity against mouse BA/F3 cells expressing BCR-ABL H396R mutant assessed as growth inhibition after 72 hrs by CCK-8 assay. The note with it: BaF3, 72 h.
Assay [14] can be described thus: Cytotoxicity against mouse BA/F3 cells expressing BCR-ABL Y253H mutant assessed as growth inhibition after 72 hrs by CCK-8 assay. The note with it: BaF3, 72 h.
Assay [15] is described as follows: Cytotoxicity against mouse BA/F3 cells expressing BCR-ABL F317V mutant assessed as growth inhibition after 72 hrs by CCK-8 assay. The note with it: BaF3, 72 h.
Assay [16] is described as follows: Cytotoxicity against mouse BA/F3 cells expressing BCR-ABL E255K mutant assessed as growth inhibition after 72 hrs by CCK-8 assay. To be noted: BaF3, 72 h.
Assay [17] can be described thus: cells. The note with it: Mus musculus, BaF3, 72 h. This is another data set of the same source.
Assay [18] deals with BaF3. Nature of the assay: Antitumor activity against mouse BA/F3 cells expressing BCR-ABL T315I mutant allografted in SCID mouse assessed as suppression of cell proliferation at 100 mg/kg/day, po qd for 10 days relative to untreated vehicle. It counts as functional, organism-based. In a few lines:
(§1)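 Ba/F3 cells coexpressing Bcr-Abl T315I and firefly luciferase were injected iv (2 × 10^6 cells/0.1 mL saline) into SCID nude mice. At 5−7 days, mice were imaged after ip D-luciferin under halothane and randomized by signal. Dosing was oral gavage once daily for 10 days in DMSO/Cremophor/ethanol/saline vehicle. Luminescence was imaged after dosing; survival was analysed by Kaplan−Meier with log-rank test.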

Assay [19] concerns K562. Nature of the assay: Antitumor activity against human K562 cells xenografted in mouse assessed as induction of tumor stasis at 50 mg/kg, […]. Type of assay: functional, organism-based. On the set-up: dose 50 mg/kg. In general terms: A xenograft is tissue or cells of one species grown in another, often human tumour cells in immunodeficient mice.
Assay [20] concerns BaF3. Nature of the assay: Antitumor activity against mouse BA/F3 cells expressing wild type BCR-ABL allografted in SCID mouse assessed as inhibition of tumor growth at 50 mg/kg, po qd for 14 days. Also noted: dose 50 mg/kg. Type of assay: functional, organism-based. In a few lines:
(§2)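 Subcutaneous allograft: Ba/F3 cells stably carrying Bcr-Abl (WT or T315I), 2.5 × 10^7 cells/mL in saline, 0.2 mL into the right flank. Randomized at 100−200 mm3, n = 10 per group. Oral gavage once daily for 14 days in DMSO/Cremophor/ethanol/saline vehicle. Tumor volume (L × W²/2) every 2 days; unpaired t test versus vehicle.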

For assay [21], the system named is BaF3. The assay can be described thus: Antitumor activity against mouse BA/F3 cells expressing BCR-ABL T315I mutant allografted in SCID mouse assessed as inhibition of tumor growth at 100 mg/kg/day, po qd for 14 days. Type of assay: functional, organism-based. The method in brief: as §2
Assay [22] has as its system BaF3. The assay can be described thus: Antitumor activity against mouse BA/F3 cells expressing BCR-ABL T315I mutant allografted in SCID mouse assessed as increased survival at 100 mg/kg/day, po qd for 10 days. Type of assay: functional, organism-based. In a few lines:
as §1

Assay [23] deals with K562. Nature of the assay: Cytotoxicity against imatinib-resistant human K562 cells expressing BCR-ABL Q252H mutant assessed as growth inhibition after 72 hrs by CCK-8 assay. Type of assay: functional, cell-based. The note with it: K562, 72 h. The method in brief: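 The K562 subline was made imatinib-resistant by 3 months of exposure to imatinib from 0.1 to 5 μM, followed by clonal selection and sequencing to confirm Q252H. Cells were seeded at about 3000 cells/well, treated 24 h later for 72 h, then given CCK-8 for 3 h. Read-out was OD450 − OD650 normalized to vehicle; IC50 is the mean of three experiments.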

Assay [24] is described as follows: Cytotoxicity against human KU812 cells expressing BCR-ABL assessed as growth inhibition after 72 hrs by CCK-8 assay. It counts as functional, cell-based. To be noted: KU812, 72 h. The method in brief: (§3)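 Log-phase human leukemia cells were seeded at about 3000 cells/well and treated 24 h later for 72 h. CCK-8 was then incubated with the cells for 3 h and read as OD450 − OD650. Viability was normalized to vehicle wells and cell-free blanks, and IC50 taken as the mean of three experiments.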

For the next assay, the system named is MOLT-4. The assay can be described thus: Cytotoxicity against human MOLT4 cells […] assessed as growth inhibition after 72 hrs by CCK-8 assay. To be noted: MOLT-4, 72 h. Type of assay: functional, cell-based. In a few lines:
as §3

The next assay has as its system U-937. The assay can be described thus: Cytotoxicity against human U937 cells […] assessed as growth inhibition after 72 hrs by CCK-8 assay. Type of assay: functional, cell-based. The note with it: U-937, 72 h. In a few lines:
as §3

Assay [25] concerns K562. Nature of the assay: Cytotoxicity against human K562 cells expressing BCR-ABL assessed as growth inhibition after 72 hrs by CCK-8 assay. To be noted: K562, 72 h. It counts as functional, cell-based. In a few lines:
as §3

Assay [26] is described as follows: Cytotoxicity against human SUP-B15 cells expressing BCR-ABL assessed as growth inhibition after 72 hrs by CCK-8 assay. Type of assay: functional, cell-based. The note with it: SUP-B15, 72 h. The method in brief: as §3
The next assay deals with HL-60. Nature of the assay: Cytotoxicity against human HL60 cells […] assessed as growth inhibition after 72 hrs by CCK-8 assay. Type of assay: functional, cell-based. The note with it: HL-60, 72 h. In a few lines: as §3

The structures appear in SMILES notation. Activity calls are given as the source filed them. The rule behind the calls is not given here.

`Cc1nc(Nc2ncc(C(=O)Nc3c(C)cccc3Cl)s2)cc(N2CCN(CCO)CC2)n1` [DASATINIB]: the IC50 – broadly, the point on the concentration scale where inhibition reaches its midpoint – was found to be 29 nM in assay [1]; 5.1 nM in “cells [2]”; 23 nM in assay [3]; 1.9 nM in assay [4]; 17 nM in assay [5]; 19 nM in assay [6]. Further, the half-inhibitory concentration (IC50) in [7] was 0.2 nM; in assay [8], 0.9 nM; in [9], 2500 nM; in assay [10], 15 nM; in [11], 1.3 nM; in the assay “cells [12]”, 8 nM. The IC50 in assay [13] came out at 3800 nM; in [14], 2.3 nM; in assay [15] it was 25 nM; in assay [16], 3.2 nM; in “cells [17]”, 3600 nM.
Take `Cc1ccc(NC(=O)c2ccc(CN3CCN(C)CC3)cc2)cc1Nc1nccc(-c2cccnc2)n1` [IMATINIB]: the IC50 was 12200 nM in assay [1]; 5200 nM in “cells [2]”; greater than 10000 nM in assay [3]; 9200 nM in [5]; 3300 nM in assay [6]; 240 nM in [7]. In addition, the IC50 in [8] is 1000 nM; in [9], 13500 nM; in assay [10] it was 1600 nM; in [11] it was 590 nM; in “cells [12]”, 3600 nM; in assay [13], 11100 nM. The IC50 in assay [14] came to 12500 nM; in [15], 9500 nM; in assay [16] it was 5600 nM; in the assay “cells [17]”, 12200 nM. Further, the result with BaF3 [18], in the assay on K562 [19] and in the assay on BaF3 [22] was inactive. The TGI entry with BaF3 [20] was “Active”. Further, the TGI entry with BaF3 [21] is “inactive”.
For the compound `Cc1cn(-c2cc(NC(=O)c3ccc(C)c(Nc4nccc(-c5cccnc5)n4)c3)cc(C(F)(F)F)c2)cn1` [NILOTINIB], the IC50 in [1] was determined as 3000 nM; in the assay “cells [2]”, 150 nM; in assay [3], 1200 nM; in assay [4], 22 nM; in [5], 1400 nM; in [6], 160 nM. Besides, the IC50 is 3 nM in assay [7]; 9.5 nM in [8]; 15100 nM in [9]; 130 nM in [10]; 21100 nM in assay [13]; 1000 nM in assay [14]. In addition, the IC50 was 2900 nM in assay [15], 170 nM in assay [16] and 16000 nM in “cells [17]”.
Turning to `CC(=O)O[C@H]1C(=O)[C@@]2(C)[C@H]([C@H](OC(=O)c3ccccc3)[C@]3(O)C[C@H](OC(=O)[C@H](O)[C@@H](NC(=O)c4ccccc4)c4ccccc4)C(C)=C1C3(C)C)[C@]1(OC(C)=O)CO[C@@H]1C[C@@H]2O` [PACLITAXEL], the IC50 in the assay with K562 [23] worked out at 7 nM; in assay [24] it was 5.3 nM; in the assay on MOLT-4, 2.7 nM; in the assay with U-937, 2.3 nM; in the assay on K562 [25] it was 5.1 nM; in assay [26], 8 nM. Besides, the IC50 with HL-60 was 5.8 nM.
